{"source": "ChEMBL document CHEMBL1157852", "about": "“Modulation of doxorubicin activity in cancer cells by conjugation with fatty acyl and terpenyl hydrazones” (Eur J Med Chem, 2010)", "key": {"MCF7 [1]": {"system": "MCF7", "experiment": "Cytotoxicity against human doxorubicin-resistant MCF7 cells by MTT assay", "assay_type": "functional"}, "[2]": {"experiment": "Ratio of compound IC50 to doxorubicin IC50 for human doxorubicin-resistant KBV1 cells", "assay_type": "functional"}, "518A2": {"system": "518A2", "experiment": "Induction of apoptosis in human 518A2 cells assessed as increase of caspase 9 activity at 5 uM after 8 to 12 hrs by luminometric assay", "assay_type": "functional, cell-based", "method_in_brief": "(§1)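 HL-60 and 518A2 cells treated with 5 µM compound and sampled at intervals from 1 to 24 h. Lysed in 50 mM Tris-HCl pH 7.4, 150 mM NaCl, 1% Triton X-100 with protease inhibitors for 15 min at 4 °C, spun at 800 g. Protein measured by Bradford. Caspase-3/7, -8 and -9 activities read with luminogenic peptide substrates; reported as relative luminescence.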"}, "HL-60 [3]": {"system": "HL-60", "experiment": "Induction of apoptosis in human HL60 cells assessed as appearance of intact mitochondria in cytosol at 5 uM after 6 hrs using JC1 dye relative to control", "assay_type": "functional", "method_in_brief": "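Mitochondrial membrane potential measured with JC-1. Cells exposed to 5 µM compound for 6 or 18 h, pelleted at 400 g, stained with 0.2× JC-1 at 37 °C for 15 min (HL-60) or 35 min (518A2), washed and resuspended in PBS. Red fluorescence (ex 585/em 590 nm) and green (ex 510/em 527 nm) read; red/green ratio relative to untreated controls (100%). Mean ± SD, four independent experiments.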"}, "[4]": {"experiment": "Cytotoxicity against human vinblastine-resistant KBV1 cells after 48 hrs by MTT assay", "assay_type": "functional, cell-based", "conditions": "KB-V1, 48 h", "method_in_brief": "(§2)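 MTT assay. Cells seeded and cultured 24 h, then exposed to compound for 24, 48 or 72 h. MTT added to a final 0.05% (HL-60, 518A2) or 0.1% (KB-V1, MCF-7) for 2 h. Formazan dissolved in 10% SDS/DMSO with 0.6% acetic acid; absorbance read at 570 nm against 630 nm background. Viability taken relative to untreated controls (100%). IC50 from concentration-response curves, mean ± SD of four independent experiments.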"}, "HL-60 [5]": {"system": "HL-60", "experiment": "Induction of apoptosis in human HL60 cells assessed as increase of caspase 3 activity at 5 uM after 4 hrs by luminometric assay", "assay_type": "functional, cell-based", "method_in_brief": "as §1"}, "HL-60 [6]": {"system": "HL-60", "experiment": "Cytotoxicity against human HL60 cells assessed as increase in ROS production at 5 uM after 24 hrs by NBT reduction assay relative to control", "assay_type": "functional", "method_in_brief": "(§3)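 NBT assay. HL-60 cells (0.5×10⁶/mL) or trypsinised 518A2 cells (5×10⁴/mL) pre-incubated 24 h at 37 °C, then given compound at a final 5 µM for 24 or 72 h. Medium removed; cells incubated with 0.1% NBT for 1 h (HL-60) or 4 h (518A2). Diformazan dissolved in 2 M KOH/DMSO; A630 read against 405 nm. Given as % of untreated controls; double quadruplicates.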"}, "[7]": {"experiment": "Cytotoxicity against human 518A2 cells after 48 hrs by MTT assay", "assay_type": "functional, cell-based", "conditions": "518A2, 48 h", "method_in_brief": "as §2"}, "[8]": {"experiment": "Cytotoxicity against human 518A2 cells assessed as increase in ROS production at 5 uM after 72 hrs by NBT reduction assay relative to control", "assay_type": "functional", "method_in_brief": "as §3"}, "MCF7 [9]": {"system": "MCF7", "experiment": "Cytotoxicity against human topotecan-resistant MCF7 cells after 72 hrs by MTT assay in presence of […] BCRP inhibitor fumitremorgin C", "assay_type": "functional, cell-based", "conditions": "MCF7, 72 h", "method_in_brief": "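MCF-7/Topo cells grown in E-MEM with 2.2 g/L NaHCO₃, 110 mg/L sodium pyruvate and 5% FCS. Cells were seeded, cultured 24 h, given fumitremorgin C, then exposed to compound for 72 h. MTT was added (final 0.1%) for 2 h, medium discarded, and formazan dissolved in 10% SDS/DMSO with 0.6% acetic acid. A570 (630 background) read versus untreated controls; IC50 from concentration-response curves; four independent experiments, mean ± SD.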"}}, "note": "Active and inactive are the calls of the source. No cut-off for these calls is given here."}
{"molecule": "COc1cccc2c1C(=O)c1c(O)c3c(c(O)c1C2=O)C[C@@](O)(/C(CO)=N/NC(=O)CCCCCCCCCCC(=O)O[C@@H]1C[C@H](C)CC[C@H]1C(C)C)C[C@@H]3O[C@H]1C[C@H](N)[C@H](O)[C@H](C)O1.Cl", "values": [{"measurement": "Activity", "setting": "MCF7 [1]", "result": 55, "unit": "nM"}, {"measurement": "Ratio IC50", "setting": "[2]", "result": 1.6}, {"measurement": "Activity", "setting": "518A2", "result": "Active"}, {"measurement": "Activity", "setting": "HL-60 [3]", "result": 90, "unit": "%"}, {"measurement": "IC50", "setting": "[4]", "result": 17100, "unit": "nM"}, {"measurement": "Activity", "setting": "HL-60 [5]", "result": "Active"}, {"measurement": "Activity", "setting": "HL-60 [6]", "result": 3.8, "unit": "%"}, {"measurement": "IC50", "setting": "[7]", "result": 160, "unit": "nM"}, {"measurement": "Activity", "setting": "[8]", "result": 38.3, "unit": "%"}, {"measurement": "IC50", "setting": "MCF7 [9]", "result": 90, "unit": "nM"}]}
